Compounds with a hit are over-represented: about 1.8% of the library has one in this group of screens.
M5 ag – human M5 muscarinic receptor agonists, primary screen, CHO-K1 cells, Fluo-8 calcium fluorescence. Muscarinic acetylcholine receptor M5 (Homo sapiens), P08912. CHO-K1 hM5 cells; 0% DMSO wells, 100% maximal acetylcholine response. activation, % at 3 µM. 0.19% of 360,000 active. AID 624037, 2012;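 active means activation above the run's mean over test compounds plus 3 SD, cut at about 23% in these data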;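 further: signal is peak over basal fluorescence ratio across the kinetic read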
M5 antag – human M5 muscarinic receptor antagonists, primary screen, CHO cells, Fluo-8 calcium fluorescence | CHO-hM5 cells, ACh EC80 | inhibition, % at 3 µM | 0.59% of 360,000 active;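 active means inhibition above a per-plate cutoff, the mean of that plate's test compounds plus 3 SD, cut at about 27% in these data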
M4 PAM – human M4 muscarinic receptor positive allosteric modulators, primary screen, CHO-K1 cells, Fluo-8 calcium fluorescence | Muscarinic acetylcholine receptor M4 (Homo sapiens), P08173 | activation, % at 3 µM | CHO-K1 hM4/Gqi5, ACh EC20; 0% = ACh EC20, 100% = maximal ACh | 0.4% of 360,000 active;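 active means activation above its plate's cutoff, the mean activation of sample wells plus 3 SD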
Target sequence (P08173 whole entry, looked up): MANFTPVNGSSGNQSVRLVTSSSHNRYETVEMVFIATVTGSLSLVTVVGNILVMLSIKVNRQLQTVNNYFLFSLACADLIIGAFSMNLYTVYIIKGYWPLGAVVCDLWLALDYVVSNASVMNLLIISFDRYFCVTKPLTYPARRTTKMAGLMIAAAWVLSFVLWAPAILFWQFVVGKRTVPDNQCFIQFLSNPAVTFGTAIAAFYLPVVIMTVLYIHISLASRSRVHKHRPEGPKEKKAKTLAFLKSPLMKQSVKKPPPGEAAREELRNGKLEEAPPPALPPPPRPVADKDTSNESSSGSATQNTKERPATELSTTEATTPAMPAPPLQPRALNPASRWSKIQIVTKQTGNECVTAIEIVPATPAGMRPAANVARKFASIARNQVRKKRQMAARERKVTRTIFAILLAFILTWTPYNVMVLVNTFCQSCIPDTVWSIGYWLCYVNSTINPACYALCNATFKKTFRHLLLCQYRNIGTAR
CHRM5 PAM – human M5 muscarinic receptor positive allosteric modulators, primary screen, CHO-K1 cells, Fluo-8 calcium fluorescence. Muscarinic acetylcholine receptor M5 (Homo sapiens), P08912. CHO-K1 hM5, ACh EC20 PAM; 0% = ACh EC20, 100% = ACh EC100. 0.3% of 360,000 active. activation, % at 3 µM;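 active means activation above the run cutoff, the mean activation of all test compounds plus 3 SD, cut at about 18% in these data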
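system = human M5 receptor in CHO-K1 cells | reagent = EC20 acetylcholine as agonist stimulus | compound dosing = single-point, 3 µM nominal | incubation = Fluo-8 loading 80 min at 37 °C plus 30 min room temperature | detection = Fluo-8 calcium dye fluorescence, kinetic read | benchmarks = low control EC20 acetylcholine (0%), high control EC100 acetylcholine (100%)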
CHRM4 agonist – human M4 muscarinic receptor agonists, primary screen, CHO-K1 cells, Fluo-8 calcium fluorescence; activation, % at 3 µM; 0.14% of 360,000 active; CHO-K1 hM4/Gqi5; vehicle 0%, full acetylcholine response 100%;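 active means activation above the run mean over all test wells plus 3 SD, cut at about 32% in these data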;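 further: peak over basal fluorescence ratio per well then scaled between controls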
M4 antag – human M4 muscarinic receptor antagonists, primary screen, CHO cells, Fluo-8 calcium fluorescence; Muscarinic acetylcholine receptor M4 (Homo sapiens), P08173; CHO-hM4 cells, ACh EC80; inhibition, % at 3 µM; 0.73% of 360,000 active; AID 624125, 2012;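 active means inhibition above its plate's cutoff, the mean inhibition of sample wells plus 3 SD, cut at about 27% in these data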
Numbers stand for hits; – = inactive; ! = not active in a repeat.

SMILES	M5 ag	M5 antag	M4 PAM	CHRM5 PAM	CHRM4 agonist	M4 antag
C/C(CC1CC(COCC(C)C)OC1=O)=N\Nc1nc(-c2ccccc2)cs1 (stereo not given)	–	–	–	–	–	29.9
CC(O)[C@@H](NC(=O)C1CCC(CNC(=O)[C@H](Cc2ccccc2)NC(=O)OC(C)(C)C)CC1)C(=O)O (stereo not given in full)	–	–	16	–	–	–
COc1ccc(NC(=O)C2(c3ccccc3)CCCC2)cc1	–	–	–	–	–	–
Cc1ccc(N(CC(=O)NCc2ccc(F)cc2)C(=O)c2csnn2)c(C)c1	–	–	–	–	–	–
Cc1ccc(S(=O)(=O)NC(=O)NCCCCNC(=O)NS(=O)(=O)c2ccc(C)cc2)cc1	–	–	–	21	–	–
CN1CCN(c2ncccc2S(=O)(=O)N2CCCCC2)CC1	–	99	–	–	–	69
C=C1C(=O)C23C(O)C1CCC2C12CCCC(C)(COC(C)=O)C1C(O)C3(O)OC2 (stereo not given)	–	–	–	–	–	42
O=C(O)c1ccc(N2C(=O)CSC2=S)cc1	–	–	–	–	–	–
CCCS(=O)(=O)n1nc(-c2ccc(C)cc2)cc1N	–	–	–	–	–	–
FC(F)(F)c1ccccc1NC(=S)N/N=C1\CC2CC=CC12 (stereo not given)	–	–	–	–	–	–
Cc1cccc(-c2nc(S(=O)(=O)c3ccc(F)cc3)c(NCCCN3CCOCC3)o2)c1	–	–	–	–	–	–
CCc1ccc(-c2csc(NC(=O)C3CC(=O)N(c4ccc5c(c4)OCCO5)C3)n2)cc1 (stereo not given)	–	–	30.1	–	–	–
COc1ccc(C2C(C(=O)N3CCN(C)CC3)c3ccccc3C(=O)N2C2CCCCC2)cc1 (stereo not given)	–	–	22	22	–	–
COc1ccc(-c2sc3cc(OC)c(OC)cc3c2-c2ccc(O)cc2)cc1	–	–	–	–	–	–
CC(C)C(=O)N1CCC1(C)C(=O)Nc1ccc2cn[nH]c2c1 (stereo not given)	–	–	–	–	–	–
Nn1cnc2cc3ccccc3cc2c1=O	–	–	–	–	–	–
Cc1c(C=O)cnn1CCC(=O)O	–	–	–	–	–	–
CCN(CC(=O)Nc1ccccc1C(F)(F)F)C(=O)c1ccc(-n2nc(C)c(CCC(=O)OC)c2C)cc1	–	–	–	–	–	–
Cc1onc(-c2c(F)cccc2Cl)c1C(=O)Nc1nnc(C(F)(F)F)s1	–	29	–	–	–	–
Cc1[nH]c2ccc3c(ncn3CCC#N)c2c1C	–	–	–	–	–	31
O=c1cc(-c2ccc(O)cc2)oc2ccccc12	–	–	–	–	–	–
COc1ccc(-c2csc(N(CCCN(C)C)C(=O)c3ccccc3F)n2)cc1	–	–	–	–	–	–
CC1(c2ccc(OC(F)F)cc2)NC(=O)N(/N=C/c2c(O)ccc3ccccc23)C1=O (stereo not given)	–	–	20	–	–	–
C[C@H](CO)N1C[C@H](C)[C@H](CN(C)C(=O)Nc2ccc3c(c2)OCCO3)OCc2cnnn2CCCC1=O	–	–	–	–	–	–
COC(=O)C1=C(C)NC2=C(C(=O)CCC2)C1c1ccc(-c2ccsc2C(=O)OC)o1 (stereo not given)	–	–	–	–	37	–
SMILES	M5 ag	M5 antag	M4 PAM	CHRM5 PAM	CHRM4 agonist	M4 antag
OC(CCN1CCC2CCC(C2)C1)c1ccc(Br)cc1 (stereo not given)	–	–	–	–	–	37
Cc1cccc(C)c1NC(=O)C(c1ccc(C#N)cc1)n1c(=O)c(-c2ccccc2)nc2ccccc21 (stereo not given)	–	–	23	–	–	–
CN(C)S(=O)(=O)c1cccc(NC(=O)c2ccccc2OCc2ccc(F)cc2)c1	–	–	–	–	–	–
CCc1nc2ccccc2c(NC(=O)CN2CCC(C)CC2)c1C	–	–	–	–	–	–
COc1ccc(CC(=O)Nc2cccc(-c3nnc(-c4ccc(C)cc4)o3)c2)cc1OC	–	–	–	–	–	–
COc1ccc(C(=O)NNC(=S)NC(=O)c2ccc(OC)cc2)cc1	–	–	–	–	54	–
Nc1ccc2cc3[nH]c4cc(N)ccc4c3nc2c1	101	68	–	–	–	32
O=c1oc2cc(O)ccc2cc1-c1nc2ccccc2o1	27	–	–	–	41	–
CCCCCC[n+]1ccccc1/C=C/c1ccc(N(C)C)cc1	42.5	63.5	–	–	32.5	49.4
CSCCC(NC(=O)c1ccc([N+](=O)[O-])cc1Cl)C(=O)OC(C)C(=O)NCc1ccco1 (stereo not given)	–	–	–	–	–	–
COc1ccccc1NC(=O)CN1C(=O)COc2ccc(C)cc21	–	–	–	–	–	–
Cc1sc2ncn3c(C)nnc3c2c1C	–	–	19	–	–	–
COc1cccc(S(=O)(=O)N(C)C[C@@H]2Oc3cc(Br)ccc3S(=O)(=O)N([C@@H](C)CO)C[C@@H]2C)c1	–	–	–	–	–	–
COC(=O)C1=C(CS(=O)(=O)c2cc(OC)ccc2OC)NC(=O)NC1c1ccc(O)c(OC)c1 (stereo not given)	–	–	–	–	–	–
Cc1cccc2nc(C(=O)Nc3cc(Cl)ccc3-n3cncn3)cn12	–	–	–	–	–	–
O=C(NCC(c1ccco1)N1CCCC1)c1cn(-c2ccccc2)nc1-c1ccc(F)cc1 (stereo not given)	–	–	–	–	–	–
N#Cc1ccc(-c2ccc(F)cc2)nc1Oc1ccc(Cl)c(Cl)c1	–	–	33	–	–	–
Cc1ccc(S(=O)(=O)N(C)C)cc1NC(=O)CN1C(=O)NC2(CCCCCC2)C1=O	–	29	–	–	–	–
Cc1ccc(S(=O)(=O)N(C)C)cc1NC(=O)C(C)N(C)Cc1sccc1C (stereo not given)	–	30	–	–	–	–
O=C(NCCc1ccc(F)cc1)C1CCCO1 (stereo not given)	–	–	–	–	–	–
CCN(CC(=O)Nc1ccc2c(c1)OCCO2)C(=O)/C=C/c1cccc(OC)c1OC	25.3	–	–	–	–	–
O=C(NCCN1CCC(n2c(=O)[nH]c3ccccc32)CC1)c1ccc(F)c(F)c1	–	–	–	–	–	–
